# M1 PAM – positive allosteric modulators of human M1 muscarinic receptor; P11229; CHO-K1 hM1, Fluo-8 calcium fluorescence, ACh EC20; 0% = ACh EC20, 100% = maximal ACh; activation, % at 3 µM; 360,000 tested, 0.088% active; AID 588819; in the data active means activation above about 19%, passing the limit was not always enough
# Target sequence (P11229 whole entry, looked up): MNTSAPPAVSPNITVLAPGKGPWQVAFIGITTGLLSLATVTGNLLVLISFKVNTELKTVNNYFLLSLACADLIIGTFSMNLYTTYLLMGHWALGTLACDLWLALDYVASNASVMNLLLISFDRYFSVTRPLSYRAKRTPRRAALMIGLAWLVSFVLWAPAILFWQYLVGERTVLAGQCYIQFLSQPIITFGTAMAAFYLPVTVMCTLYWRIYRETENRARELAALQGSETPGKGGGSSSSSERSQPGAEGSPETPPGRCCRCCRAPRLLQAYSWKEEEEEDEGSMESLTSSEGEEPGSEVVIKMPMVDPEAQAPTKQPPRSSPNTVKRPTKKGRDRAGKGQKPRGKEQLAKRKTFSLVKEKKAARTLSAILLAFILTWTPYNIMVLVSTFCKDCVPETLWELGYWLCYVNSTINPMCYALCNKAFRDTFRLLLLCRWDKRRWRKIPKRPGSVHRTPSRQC
# HTR2A ag – agonists of mouse serotonin 5-HT2A receptor (HTR2A); activation, % at 7.6 µM; CHO-K1 mHTR2A beta-arrestin complementation, luminescence; percent of 30 µM serotonin response; P35363; 360,000 tested, 0.66% active;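 active means activation above a run cutoff, the mean activation of all tested compounds plus 3 SD, cut at about 14% in these data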;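 further: 0% = plate median of compound wells and 100% = 30 µM serotonin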
# TAAR1 antagonist – human TAAR1 antagonism. CHO RD-HGA16 TAAR1, Fluo-8 calcium fluorescence, antagonist. inhibition, % at 3 µM. 360,000 tested, 1.5% active;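 active means inhibition above a per-plate cutoff, the mean inhibition of test compounds on that plate plus 3 SD, cut at about 49% in these data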;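 further: 0% = DMSO plus EC80 beta-PEA response and 100% = DMSO alone without agonist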
#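 Material: CHO RD-HGA16 cells bearing hTAAR1; compound dosing: one-point dosing, 3 µM nominal final; schedule: dye loading 75 min at 37 °C, then 30 min room temperature; measured by: calcium fluorescence with Fluo-8; control set: vehicle and agonist controls; replication: n of 1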
# TAAR1 ag – human TAAR1 agonism. CHO RD-HGA16 TAAR1, Fluo-8 calcium fluorescence; vehicle wells 0%, saturating PEA agonist 100%. activation, % at 3 µM. 360,000 tested, 0.99% active;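 active means activation above the mean activation of all test compounds in the run plus 3 SD, cut at about 38% in these data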
#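 System: CHO-derived RD-HGA16 cells with stable Gα16 and human TAAR1 / Times: 17-24 h plating, Fluo-8 75 min 37 °C, 30 min RT / Technique: calcium-sensitive Fluo-8 signal, excitation 470-495, emission 515-575 nm / Measure: % activation relative to PEA EC100 response / Benchmarks: DMSO and PEA EC100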
# CHRM1 agonist – activates human CHRM1 receptor; activation, % at 3 µM; CHO-K1 hM1, Fluo-8 calcium fluorescence, agonist mode; 0% DMSO, 100% acetylcholine EC100; AID 588814; 360,000 tested, 0.33% active; P11229;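 active means activation above the run's mean compound activation plus 3 SD, cut at about 16% in these data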;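 further: peak over basal fluorescence ratio within a 140 s kinetic read after compound addition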
# M1 antag – human CHRM1 antagonism; 360,000 tested, 1.3% active; CHO-K1 hM1, Fluo-8 calcium fluorescence, ACh EC80 antagonist; inhibition, % at 3 µM;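 active means percent inhibition above its own plate's cutoff, namely the mean of that plate's compound wells plus 3 SD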;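 further: peak over basal fluorescence ratio during 140 s after agonist addition; 0% = ACh EC80 plus DMSO and 100% = DMSO alone without agonist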
# TAAR1 nonsel count – counter-screen for TAAR1 antagonists: nonselective antagonists | shares compounds with TAAR1 antagonist | counterscreen cell line, calcium fluorescence, antagonist mode | inhibition, % at 3 µM | 2,400 tested, 77% active | AID 651780; in the data active means inhibition above about 22%;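 further: CHO-Ga16 host cells stimulated with ATP at an EC80 level; 0% = agonist EC80 plus vehicle and 100% = vehicle without agonist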
# TAAR1 ant conf – confirmation of human TAAR1 antagonists; shares compounds with TAAR1 antagonist; TAAR1-expressing cells, fluorescence antagonist read-out; inhibition, % at 3 µM; 2,400 tested, 40% active; AID 651785; in the data active means inhibition above about 49%;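 further: CHO-Ga16 host cells challenged with agonist PEA near its EC80; 0% = agonist at EC80 plus vehicle and 100% = vehicle with no agonist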
# Ga16 ag counter – nonselective Ga16 agonist in TAAR1 antagonist counter-screen; activation, % at 3 µM; 2,400 tested, 18% active; AID 651953; shares compounds with TAAR1 antagonist; Ga16-expressing cells, calcium fluorescence, agonist counterscreen; in the data active means activation above about 12%;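 further: 0% = vehicle wells and 100% = saturating stimulus response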
# TAAR1 ag counter – counter-screen for human TAAR1 antagonists: TAAR1 agonists; shares compounds with TAAR1 antagonist; hTAAR1 cell line, fluorescence activation, agonist mode; activation, % at 3 µM; 2,400 tested, 2% active; in the data active means activation above about 37%;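 further: CHO cells stably expressing TAAR1 with calcium dye readout; 0% = DMSO vehicle and 100% = full agonist response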
# * = called active by the depositor; . = no result given. An excerpt weighted towards active compounds, which were near 3.9% of everything screened.
SMILES,M1 PAM,HTR2A ag,TAAR1 antagonist,TAAR1 ag,CHRM1 agonist,M1 antag,TAAR1 nonsel count,TAAR1 ant conf,Ga16 ag counter,TAAR1 ag counter
Cc1nn(-c2ccccc2)c2ncc(C(=O)c3cc(Cl)ccc3O)cc12,7,-1,37,0,-4,-1,.,.,.,.
COCCN1CCN(C(=O)C2CCC(=O)N(CCc3cccc(F)c3)C2)CC1 (configuration not stated),5,2,9,0,-1,-8,.,.,.,.
CC(C)(C)c1ccc(S(=O)(=O)N2CCC(CO)(CC3CCCCO3)CC2)cc1 (configuration not stated),1,5,22,4,-4,-6,.,.,.,.
NC(=O)c1ccsc1NC(=O)CN1CCN(S(=O)(=O)c2ccccc2C(F)(F)F)CC1,-15,9,89*,20,4,24,30*,65*,20*,34
CCCCNc1nc(-c2ccccc2)nc(-n2ccnc2)n1,2,3,11,1,-3,-2,.,.,.,.
O=C(OCC(=O)N(Cc1ccccc1)Cc1ccccc1)c1ccccc1NCCO,-8,5,70*,8,0,21*,35*,51*,7,4
Cc1cc(C)nc(NC(=NCCc2c[nH]c3ccccc23)NC(=O)Nc2ccccc2)n1,-11,4,64*,3,-5,21*,30*,54*,5,5
COc1ccc(CCN(C(=O)c2snc(C(N)=O)c2N)C(C(=O)NCC2CCCO2)c2ccc(F)cc2)cc1OC (configuration not stated),-17,-7,58*,23,-2,17,31*,44,9,10
CCc1cc(C(=O)N2CCCC(C(=O)c3cccc4ccccc34)C2)n(C)n1 (configuration not stated),-1,-2,-1,2,-2,3,.,.,.,.
CCCCCCCC/C=C\CCCCCCCC(=O)O,2,-4,-5,1,3,-34,.,.,.,.
Cc1cccc(/C=N\N=C\c2cccc(C)c2)c1,15,5,-7,7,-1,-12,.,.,.,.
CCCn1c(NC(=O)c2ccc(Cl)c(S(=O)(=O)N3CCCC3)c2)nc2ccccc21,-13,-3,57*,10,-3,35*,38*,34,11,0
O=C(NCCN1CCOCC1)c1ccc(/C=C2\Sc3ccccc3N(Cc3ccccc3F)C2=O)cc1,-7,-6,69*,12,-2,20,34*,50*,13*,15
CCOC(=O)N1CCN(S(=O)(=O)c2c(C)nc3sccn3c2=O)CC1,13,-1,2,0,0,-18,.,.,.,.
Nc1cc(Cl)ccc1C(=O)OCC(=O)NC1CCCCC1,11,7,102*,-2,-4,-13,11,8,3,12
NC(=O)C1CCN(CC(=O)Nc2ccccc2C(=O)NC2CC2)CC1,16,5,1,6,1,-10,.,.,.,.
O=C(CN1c2cccc3cccc(c23)S1(=O)=O)Nc1ccc(F)c(F)c1F,2,-5,104*,2,0,-10,9,12,4,5
CC(=O)OCC1=C(C(=O)OC(C)(C)C)N2C(=O)[C@@H](NC(=O)Cc3ccccc3)[C@H]2SC1,8,0,-22,-1,-3,-11,.,.,.,.
Nc1cc(Cl)ccc1C(=O)OCC(=O)N1CCCCCC1,8,10,103*,2,1,-3,11,5,4,7
CN(C)S(=O)(=O)c1cccc(NC(=O)c2c[nH]c3ccccc23)c1,-9,-1,56*,34,-8,4,24*,61*,10,54*

# Screens as filed in PubChem BioAssay.
